The subject of one experiment is SJ-G2. Put plainly: Cytotoxicity against human SJ-G2 cells assessed as growth inhibition at 25 uM measured after 72 hrs by MTT assay. The class given is functional, cell-based. Put shortly:
(§1)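 Log-phase cells were plated in duplicate at 2500–4000 cells/well in DMEM with 10% FBS, glutamine and antibiotics, at 37 °C under 5% CO2. Drug was added 24 h after plating from a 40 mM DMSO stock, to a final 25 μM. After 72 h exposure, MTT was read at 540 nm and % growth inhibition was calculated, with 100% meaning total growth inhibition.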

A further experiment has as its system MIA. Put plainly: Cytotoxicity against human MIA cells assessed as growth inhibition at 25 uM measured after 72 hrs by MTT assay. Type of experiment: functional. The procedure, abridged: as §1
In general terms: Formazan colour is commonly taken as a measure of viable cells.

The subject of another experiment is BE(2)-C. Briefly: Cytotoxicity against human BE(2)-C cells assessed as growth inhibition at 25 uM measured after 72 hrs by MTT assay. Type of experiment: functional. Put shortly:
as §1

Experiment [1] has as its system A-431. Put plainly: Cytotoxicity against human A431 cells assessed as growth inhibition at 25 uM measured after 72 hrs by MTT assay. The class given is functional, cell-based. The procedure, abridged: as §1
Experiment [2] deals with DU-145. Put plainly: Cytotoxicity against human DU145 cells assessed as growth inhibition at 25 uM measured after 72 hrs by MTT assay. Type of experiment: functional, cell-based. Put shortly:
as §1

In experiment [3] the test system is A2780. Put plainly: Cytotoxicity against human A2780 cells assessed as growth inhibition at 25 uM measured after 72 hrs by MTT assay. The class given is functional. The procedure, abridged: as §1
The test system of another experiment is NCI-H460. Put plainly: Cytotoxicity against human H460 cells assessed as growth inhibition at 25 uM measured after 72 hrs by MTT assay. The class given is functional, cell-based. The procedure, abridged:
as §1

In experiment [4] the test system is SW480. Put plainly: Cytotoxicity against human SW480 cells assessed as growth inhibition at 25 uM measured after 72 hrs by MTT assay. Type of experiment: functional. The procedure, abridged: as §1
Experiment [5] concerns MCF7. Put plainly: Cytotoxicity against human MCF7 cells assessed as growth inhibition at 25 uM measured after 72 hrs by MTT assay. Type of experiment: functional. Put shortly: as §1
Experiment [6] deals with HT-29. Briefly: Cytotoxicity against human HT-29 cells assessed as growth inhibition at 25 uM measured after 72 hrs by MTT assay. Type of experiment: functional, cell-based. The procedure, abridged:
as §1

Another experiment relates to SMA. Put plainly: Cytotoxicity against mouse SMA cells assessed as growth inhibition at 25 uM measured after 72 hrs by MTT assay.
Experiment [7] can be described thus: Cytotoxicity against human SJ-G2 cells assessed as growth inhibition measured after 72 hrs by MTT assay. The class given is functional. To be noted: SJ-G2, 72 h. The procedure, abridged: (§2)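 Cells in log phase were seeded in duplicate at 2500–4000 cells/well in supplemented DMEM (37 °C, 5% CO2). Drug from a 40 mM DMSO stock was added on day 0, 24 h post-plating. Read-out was MTT absorbance at 540 nm after 72 h.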

The nature of experiment [8]: Cytotoxicity against human MIA cells assessed as growth inhibition measured after 72 hrs by MTT assay. Type of experiment: functional. Put shortly: as §2
Experiment [9] has as its system DU-145. Put plainly: Cytotoxicity against human DU145 cells assessed as growth inhibition measured after 72 hrs by MTT assay. The note with it: DU-145, 72 h. The class given is functional. The procedure, abridged:
as §2

Experiment [10] is described as follows: Cytotoxicity against human BE(2)-C cells assessed as growth inhibition measured after 72 hrs by MTT assay. Type of experiment: functional. The procedure, abridged: as §2
Experiment [11] can be described thus: Cytotoxicity against human H460 cells assessed as growth inhibition measured after 72 hrs by MTT assay. Type of experiment: functional. To be noted: NCI-H460, 72 h. Put shortly:
as §2

Experiment [12] relates to A-431. Briefly: Cytotoxicity against human A431 cells assessed as growth inhibition measured after 72 hrs by MTT assay. Type of experiment: functional. To be noted: A-431, 72 h. The procedure, abridged:
as §2

Experiment [13] concerns MCF7. Briefly: Cytotoxicity against human MCF7 cells assessed as growth inhibition measured after 72 hrs by MTT assay. To be noted: MCF7, 72 h. Type of experiment: functional. Put shortly:
as §2

Experiment [14] deals with A2780. Briefly: Cytotoxicity against human A2780 cells assessed as growth inhibition measured after 72 hrs by MTT assay. The note with it: A2780, 72 h. Type of experiment: functional. Put shortly:
as §2

Experiment [15] has as its system HT-29. Put plainly: Cytotoxicity against human HT-29 cells assessed as growth inhibition measured after 72 hrs by MTT assay. Type of experiment: functional. The note with it: HT-29, 72 h. Put shortly: as §2
Experiment [16] deals with SW480. Put plainly: Cytotoxicity against human SW480 cells assessed as growth inhibition measured after 72 hrs by MTT assay. Type of experiment: functional. To be noted: SW480, 72 h. The procedure, abridged:
as §2

A short description of experiment [17]: Cytotoxicity against mouse SMA cells assessed as growth inhibition measured after 72 hrs by MTT assay.

Structures are written as SMILES. The source made the active and inactive calls. The rule behind the calls is not given here.

As for `COc1ccc(/C=C(\C#N)C(=O)c2ccc[nH]2)cc1`, the “growth inhibition (GI)” value in the experiment on SJ-G2, in the experiment with MIA, with BE(2)-C, with A-431 [1], in the experiment with DU-145 [2] and with A2780 [3] was “inactive” each time. Also, the “growth inhibition (GI)” value in the experiment on NCI-H460, in the experiment with SW480 [4], with MCF7 [5], in the experiment with HT-29 [6] and in the experiment with SMA was “inactive” throughout.

Regarding `Cc1ccc(/C=C(\C#N)C(=O)c2ccc[nH]2)cc1`, the “growth inhibition (GI)” value in the experiment on SJ-G2, with MIA, in the experiment on BE(2)-C, in the experiment on A-431 [1], with DU-145 [2] and with A2780 [3] was “inactive” each time. The “growth inhibition (GI)” value in the experiment with NCI-H460, with SW480 [4], with MCF7 [5], with HT-29 [6] and with SMA was “inactive” in each case.

In the case of `N#C/C(=C\c1ccc(O)cc1)C(=O)c1ccc[nH]1`, the “growth inhibition (GI)” value with SJ-G2, with MIA, in the experiment on BE(2)-C, in the experiment on A-431 [1], with DU-145 [2] and with A2780 [3] was “inactive” each time. The “growth inhibition (GI)” value in the experiment on NCI-H460, with SW480 [4], with MCF7 [5], with HT-29 [6] and in the experiment with SMA was “inactive” each time.

In the case of `N#C/C(=C\c1ccc2ccccc2c1)C(=O)c1c[nH]c2ccccc12`, the “growth inhibition (GI)” value in the experiment with SJ-G2, with MIA, with BE(2)-C, in the experiment with A-431 [1], with DU-145 [2] and in the experiment with A2780 [3] was “inactive” each time. The “growth inhibition (GI)” value in the experiment on NCI-H460, in the experiment with SW480 [4], in the experiment on HT-29 [6] and in the experiment with SMA was “inactive” in each case. Also, the inhibition of growth at 25 µM in the experiment with MCF7 [5] (MCF7, 72 h, read-out: GI) is 40%.

For `N#C/C(=C\c1ccc(O)cc1)C(=O)c1c[nH]c2ccccc12`, the “growth inhibition (GI)” value in the experiment with SJ-G2, in the experiment with MIA, in the experiment on BE(2)-C, in the experiment on A-431 [1], in the experiment with DU-145 [2] and in the experiment with A2780 [3] was “inactive” in each case. The “growth inhibition (GI)” value with NCI-H460, with SW480 [4], in the experiment on MCF7 [5], with HT-29 [6] and in the experiment with SMA was “inactive” each time.

Regarding `Cc1ccc(/C=C(\C#N)C(=O)c2c[nH]c3ccccc23)cc1`, the “growth inhibition (GI)” value with SJ-G2, with MIA, in the experiment with BE(2)-C, with A-431 [1], in the experiment with DU-145 [2] and in the experiment with A2780 [3] was “inactive” throughout. In addition, the “growth inhibition (GI)” value in the experiment with NCI-H460, in the experiment on SW480 [4], with MCF7 [5], in the experiment on HT-29 [6] and in the experiment on SMA was “inactive” each time.

Turning to `N#C/C(=C\c1ccc([N+](=O)[O-])cc1)C(=O)c1ccc[nH]1`, the “growth inhibition (GI)” value in the experiment with SJ-G2, in the experiment on MIA, in the experiment with BE(2)-C, in the experiment with A-431 [1], in the experiment on DU-145 [2] and in the experiment with A2780 [3] was “inactive” each time. Besides, the “growth inhibition (GI)” value in the experiment on NCI-H460, in the experiment on SW480 [4], with MCF7 [5], in the experiment with HT-29 [6] and in the experiment with SMA was “inactive” in each case.

Take `N#C/C(=C\c1ccc(C(F)(F)F)cc1)C(=O)c1ccc[nH]1`: the “growth inhibition (GI)” value in the experiment with SJ-G2, in the experiment on MIA, with BE(2)-C, in the experiment on A-431 [1], with DU-145 [2] and in the experiment on A2780 [3] was “inactive” each time. The “growth inhibition (GI)” value in the experiment with NCI-H460, in the experiment with SW480 [4], in the experiment with MCF7 [5], in the experiment on HT-29 [6] and in the experiment with SMA was “inactive” in each case.

Take `N#C/C(=C\c1ccc(Cl)c(Cl)c1)C(=O)c1ccc[nH]1`: the “growth inhibition (GI)” value in the experiment on SJ-G2, in the experiment with MIA, in the experiment with BE(2)-C, with A-431 [1], in the experiment on DU-145 [2] and in the experiment with A2780 [3] was “inactive” throughout. The “growth inhibition (GI)” value in the experiment with NCI-H460, in the experiment on SW480 [4], in the experiment on MCF7 [5], with HT-29 [6] and in the experiment on SMA was “inactive” each time.

As for `COc1ccc(CNC(=O)/C(C#N)=C/c2ccc(O)cc2)cc1`, the “growth inhibition (GI)” value with SJ-G2, in the experiment on MIA, in the experiment with BE(2)-C, in the experiment on A-431 [1], in the experiment on DU-145 [2] and with A2780 [3] was “inactive” throughout. In addition, the “growth inhibition (GI)” value in the experiment with NCI-H460, in the experiment on SW480 [4], in the experiment with MCF7 [5], in the experiment on HT-29 [6] and in the experiment with SMA was “inactive” throughout.

As to `COc1ccc(/C=C(\C#N)C(=O)c2c[nH]c3ccccc23)cc1`, the “growth inhibition (GI)” value with SJ-G2, in the experiment on MIA, in the experiment on BE(2)-C, in the experiment with A-431 [1], in the experiment on DU-145 [2] and with A2780 [3] was “inactive” each time. The “growth inhibition (GI)” value in the experiment on NCI-H460, with SW480 [4], with MCF7 [5], in the experiment with HT-29 [6] and in the experiment with SMA was “inactive” in each case.

For `N#C/C(=C\c1ccc2ccccc2c1)C(=O)c1ccc[nH]1`, the “growth inhibition (GI)” value with SJ-G2, in the experiment on MIA, with BE(2)-C, with A-431 [1], with DU-145 [2] and with A2780 [3] was “inactive” throughout. The “growth inhibition (GI)” value in the experiment on NCI-H460, in the experiment on SW480 [4], with MCF7 [5], in the experiment with HT-29 [6] and in the experiment with SMA was “inactive” in each case.

Usually GI50 stands for the concentration at which growth is held to half of that of the control. As to `N#C/C(=C\c1ccc[nH]1)C(=O)NCc1ccc(Cl)c(Cl)c1`, the GI50 in experiment [7] was greater than 50 µM; in experiment [8], greater than 50 µM; in the experiment with DU-145 [9], greater than 50 µM; in [10], 43 µM; in experiment [11] it was greater than 50 µM; in the experiment on A-431 [12], greater than 50 µM. For the same molecule, the GI50 in the experiment on MCF7 [13] was 6 µM; in the experiment on A2780 [14] it was greater than 50 µM; in the experiment on HT-29 [15], 85 µM; with SW480 [16] it was greater than 50 µM; in experiment [17] it was greater than 50 µM.

The record behind these values is ChEMBL document CHEMBL2331240, “Focused library development of 2-phenylacrylamides as broad spectrum cytotoxic agents” (2013).
